Assay results taken from ChEMBL document CHEMBL3414437, “Synthesis of CDDO-amino acid-nitric oxide donor trihybrids as potential antitumor agents against both drug-sensitive and drug-resistant colon cancer” (J Med Chem, 2015).
Activity calls are given as the source filed them. No cut-off for these calls is given here.

Tests used:
[1] = test system: Mus musculus; experiment: Toxicity in nude BALB/c mouse xenografted with FU-resistant human HCT8 cells assessed as abnormal weight changes in kidney at 59.4 umol/kg administered as via oral gavage daily for 21 days; format: organism-based, HCT-8; details: in vivo, 504 h
Outline: (§1)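 Male BALB/c nude mice aged 6-8 weeks, implanted s.c. in the right flank with HCT-8/5-FU cells (2 × 10^6). Once tumors reached 180-200 mm3 (days 9-11), randomized to daily gavage for 21 days in cremophor-EL/DMSO/PBS (1:1:8), 0.2 mL. At the end, liver, kidney, lung and heart checked for size, colour and weight. n = 8 per group.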

[2] = test system: HCT-8; experiment: (§2) Antiproliferative activity against 5-FU resistant human HCT8 cells assessed as inhibition of cell proliferation at 1 uM after 72 hrs by MTT assay; format: functional
Outline: (§3)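 Cells grown in DMEM with 10% FBS and exposed to compound at 1 µM for 72 h. Proliferation measured by MTT at 570 nm and expressed as % inhibition versus untreated cells. Mean ± SD of three independent experiments.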

[3] = biological target: Signal transducer and activator of transcription 3 (Homo sapiens) (UniProt P40763); experiment: Inhibition of STAT3 protein phosphorylation in FU-resistant human HCT8 cells at 1 uM incubated for 24 hrs by Western blotting method; format: cell-based; details: HCT-8
Signal transducer and activator of transcription 3 (Homo sapiens), sequence (P40763 whole entry): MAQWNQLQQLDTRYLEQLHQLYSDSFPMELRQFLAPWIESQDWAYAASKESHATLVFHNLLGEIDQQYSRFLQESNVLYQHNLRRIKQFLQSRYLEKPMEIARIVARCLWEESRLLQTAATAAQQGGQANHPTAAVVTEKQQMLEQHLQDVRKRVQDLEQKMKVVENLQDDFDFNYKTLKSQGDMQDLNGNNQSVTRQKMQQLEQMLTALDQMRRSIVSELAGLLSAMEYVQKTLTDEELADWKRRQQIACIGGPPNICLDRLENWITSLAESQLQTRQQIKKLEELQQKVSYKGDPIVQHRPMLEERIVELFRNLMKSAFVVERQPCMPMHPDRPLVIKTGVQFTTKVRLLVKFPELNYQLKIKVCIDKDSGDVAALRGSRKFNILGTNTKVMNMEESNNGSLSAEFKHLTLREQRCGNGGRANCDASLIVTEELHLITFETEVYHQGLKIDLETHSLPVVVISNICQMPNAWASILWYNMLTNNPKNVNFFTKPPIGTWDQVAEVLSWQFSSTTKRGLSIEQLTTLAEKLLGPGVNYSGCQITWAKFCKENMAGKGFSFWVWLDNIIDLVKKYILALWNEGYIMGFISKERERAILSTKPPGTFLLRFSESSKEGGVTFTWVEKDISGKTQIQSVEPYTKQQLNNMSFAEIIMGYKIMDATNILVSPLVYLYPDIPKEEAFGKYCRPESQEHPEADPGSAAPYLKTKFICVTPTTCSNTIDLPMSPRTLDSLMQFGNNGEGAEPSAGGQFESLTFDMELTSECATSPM
Outline: (§4)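 Cells (1 x 10^6) grown 24 h in 6 cm dishes, then exposed in duplicate for 24 h to 0.25, 0.5 or 1 µM compound, with or without PTIO. Lysates (20 µg/lane) were run on 7.5% SDS-PAGE, blotted to PVDF and blocked in 5% milk. HRP secondaries with ECL detection; bands quantified by densitometry against β-actin or GAPDH. Three separate experiments, mean ± SD.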

[4] = biological target: RAC-alpha serine/threonine-protein kinase (Homo sapiens) (UniProt P31749); experiment: Inhibition of AKT protein phosphorylation in FU-resistant human HCT8 cells at 1 uM incubated for 24 hrs by Western blotting method; format: cell-based; details: HCT-8; outline: as §4
RAC-alpha serine/threonine-protein kinase (Homo sapiens), sequence (P31749 whole entry): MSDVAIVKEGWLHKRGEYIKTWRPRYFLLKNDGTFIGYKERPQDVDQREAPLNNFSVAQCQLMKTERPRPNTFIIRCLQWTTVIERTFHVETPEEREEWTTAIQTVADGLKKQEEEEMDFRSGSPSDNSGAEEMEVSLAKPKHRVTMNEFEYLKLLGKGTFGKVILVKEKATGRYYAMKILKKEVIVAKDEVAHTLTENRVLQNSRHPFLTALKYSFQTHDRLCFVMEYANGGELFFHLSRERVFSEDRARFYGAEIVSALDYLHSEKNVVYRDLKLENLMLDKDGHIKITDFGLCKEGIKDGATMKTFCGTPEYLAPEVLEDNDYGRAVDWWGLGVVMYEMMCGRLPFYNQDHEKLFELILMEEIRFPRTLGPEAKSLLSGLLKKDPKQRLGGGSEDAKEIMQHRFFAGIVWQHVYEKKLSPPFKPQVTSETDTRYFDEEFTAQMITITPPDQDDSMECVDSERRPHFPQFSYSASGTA

[5] = as §2; format: functional; details: HCT-8, 72 h, read-out: GI; outline: as §3
[6] = test system: HCT-8; experiment: Induction of nitric oxide release in 5-FU resistant human HCT8 cells at 100 uM incubated for 150 mins by Griess assay; format: functional, cell-based
Outline: (§5)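 Cells (1 × 10^6/well) treated in triplicate with compound at 100 µM for 150 min. Lysates mixed with Griess reagent for 10 min at 37 °C and read at 540 nm. Nitrite quantified from a sodium nitrite standard curve; 0.4% DMSO-treated cells served as background. Mean ± SD of three experiments.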

[7] = test system: CCD-841CoN; experiment: Induction of nitric oxide release in human CCD-841-CoN cells at 100 uM incubated for 150 mins by Griess assay; format: functional, cell-based; outline: as §5
[8] = test system: HCT-8; experiment: Antiproliferative activity against 5-FU resistant human HCT8 cells assessed as inhibition of cell proliferation at 0.25 uM after 24 hrs by MTT assay; format: functional, cell-based
[9] = test system: HCT-8; experiment: Antiproliferative activity against 5-FU resistant human HCT8 cells assessed as inhibition of cell proliferation at 0.125 to 0.5 uM incubated for 72 hrs after 24 hrs of pre-treatment with 0.75 uM and 1 .5 uM pepT1 substrate Gly-Sar by MTT assay; format: functional, cell-based
Outline: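 Cells pretreated with or without Gly-Sar (0.75 or 1.5 µM) for 24 h, then given a range of compound concentrations for 72 h. Proliferation inhibition measured by MTT.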

[10] = test system: HCT-8; experiment: Induction of nitric oxide release in 5-FU resistant human HCT8 cells at 150 uM incubated for 150 mins after 150 mins of pre-treatment with 0.75 uM to 192 uM pepT1 substrate Gly-Sar by Griess assay; format: functional, cell-based
Outline: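 Cells pretreated with Gly-Sar (0.75–192 µM, nine levels) for 150 min, then given compound at 150 µM for 150 min. Intracellular nitrite in lysates measured with Griess reagent (10 min, 37 °C, 540 nm) against a sodium nitrite standard curve. Mean ± SD of three experiments.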

[11] = test system: HCT-8; experiment: Inhibition of ERK protein phosphorylation in FU-resistant human HCT8 cells at 0.25 to 1 uM incubated for 24 hrs by Western blotting method; format: cell-based; outline: as §4
[12] = biological target: T1, Broad substrate specificity ATP-binding cassette transporter ABCG2 (Homo sapiens, UniProt Q9UNQ0); experiment: Induction of nitrosylation of BCRP protein in FU-resistant human HCT8 cells at 0.25 to 1 uM incubated for 24 hrs by Western blotting method; format: cell-based; details: hct-8, 24 h
T1 sequence (Q9UNQ0 whole entry): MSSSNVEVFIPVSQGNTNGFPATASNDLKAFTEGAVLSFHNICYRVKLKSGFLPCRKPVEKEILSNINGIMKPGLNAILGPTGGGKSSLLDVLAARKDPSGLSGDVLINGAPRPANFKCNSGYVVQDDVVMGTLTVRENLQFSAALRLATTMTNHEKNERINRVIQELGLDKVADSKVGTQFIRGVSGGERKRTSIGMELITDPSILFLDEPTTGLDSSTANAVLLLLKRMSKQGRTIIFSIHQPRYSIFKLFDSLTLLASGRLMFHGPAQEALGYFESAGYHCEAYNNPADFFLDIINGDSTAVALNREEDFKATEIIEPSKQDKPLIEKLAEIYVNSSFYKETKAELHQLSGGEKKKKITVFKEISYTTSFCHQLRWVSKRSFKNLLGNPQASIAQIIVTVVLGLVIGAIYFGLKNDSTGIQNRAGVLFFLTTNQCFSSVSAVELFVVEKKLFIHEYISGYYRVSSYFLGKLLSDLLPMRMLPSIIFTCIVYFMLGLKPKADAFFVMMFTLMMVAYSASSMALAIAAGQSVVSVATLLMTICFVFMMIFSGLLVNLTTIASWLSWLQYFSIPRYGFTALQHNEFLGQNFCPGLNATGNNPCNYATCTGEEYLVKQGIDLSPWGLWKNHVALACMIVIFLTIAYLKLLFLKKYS
Outline: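 HCT-8/5-FU cells (1 × 10^6) treated in duplicate for 24 h with 0.25, 0.5 or 1 µM test compound or 1 µM reference, with or without PTIO. Lysates immunoprecipitated overnight at 4 °C with anti-nitrotyrosine antibody on protein G beads. Eluates blotted with specific anti-Pgp, anti-MRP1 or anti-BCRP antibodies and quantified by densitometry. Mean ± SD of three experiments.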

[13] = test system: Mus musculus; experiment: Toxicity in female ICR mouse assessed as body weight level at 2.38 x 10^3 umol/kg administered as single dose via oral gavage measured on day 14 post treatment (reference value: 19.5 +/- 0.85 g); format: organism-based; details: in vivo
[14] = test system: Mus musculus; experiment: Toxicity in nude BALB/c mouse xenografted with FU-resistant human HCT8 cells assessed as abnormal color changes in lung at 17.8 to 35.7 umol/kg administered as via oral gavage daily for 21 days; format: organism-based, HCT-8; details: in vivo, 504 h; outline: as §1
[15] = test system: Mus musculus; experiment: Toxicity in nude BALB/c mouse xenografted with FU-resistant human HCT8 cells assessed as abnormal weight changes in kidney at 17.8 to 35.7 umol/kg administered as via oral gavage daily for 21 days; format: organism-based, HCT-8; details: in vivo, 504 h; outline: as §1

Compound | Activity [1] | growth inhibition (GI) [2] | inhibition [3] | inhibition [4] | inhibition of growth at 1 µM [5] [%] | Activity [6] | Activity [7] | Activity [8] | inhibition [9] | Activity [10] | inhibition [11] | Activity [12] | Activity [13] [g] | Activity [14] | Activity [15]
COC(=O)[C@]12CCC(C)(C)C[C@H]1[C@H]1C(=O)C=C3[C@@]4(C)C=C(C#N)C(=O)C(C)(C)[C@@H]4CC[C@@]3(C)[C@]1(C)CC2 [BARDOXOLONE METHYL] | Non-toxic | Active | Active | Active |  |  |  |  |  |  |  |  |  |  | 
CC1(C)CC[C@]2(C(=O)NCC(=O)OCC#CCOc3no[n+]([O-])c3S(=O)(=O)c3ccccc3)CC[C@]3(C)[C@H](C(=O)C=C4[C@@]5(C)C=C(C#N)C(=O)C(C)(C)[C@@H]5CC[C@]43C)[C@@H]2C1 |  |  |  |  | > 90 | Active | inactive | Active | inactive | inactive | Dose-dependent effect | Dose-dependent effect | 30 | Non-toxic | Non-toxic
